One assay has as its system HeLa. Nature of the assay: Cytotoxicity against human HeLa P4/R5 cells after 48 hrs by MTT assay. Type of assay: cell-based. As to conditions: read-out: EC50 (the source's name). In short, it runs like this: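 Same P4R5 MAGI cell design as the infection assay but without virus; viability read by MTT tetrazolium reduction; each concentration tested in triplicate wells.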
(Tetrazolium assays rely on reduction of a dye to a coloured formazan, in cell work by metabolically active cells.)

The subject of assay [1] is Human immunodeficiency virus 1. Nature of the assay: Antiviral activity against HIV1 3B infected in HeLa P4/R5 cells assessed as reduction of viral infection incubated for 2 hrs followed by incubated in drug-free medium for 46 hrs by single round infection beta-galactosidase reporter gene assay. Format: functional, organism-based. As to conditions: Human immunodeficiency virus 1, 3B. In short, it runs like this: (§1)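 P4R5 MAGI cells (CD4 and coreceptors, HIV-1 LTR–β-galactosidase reporter) seeded at 1.2 × 10^4 cells/well ~18 h before infection; exposed 2 h at 37 °C to cell-free X4 IIIB or R5 BaL virus with or without compound, washed, cultured 46 h more; β-galactosidase chemiluminescent read-out. Infection reduction relative to untreated; EC50 by regression; triplicate wells; dextran sulfate control.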
Background: In a reporter assay the amount or activity of a reporter protein is the signal.

Assay [2] deals with Human immunodeficiency virus 1. Nature of the assay: Antiviral activity against HIV1 BaL infected in HeLa P4/R5 cells assessed as reduction of viral infection incubated for 2 hrs followed by incubated in drug-free medium for 46 hrs by single round infection beta-galactosidase reporter gene assay. Format: functional, organism-based. As to conditions: Human immunodeficiency virus 1, BaL. In short, it runs like this: as §1

The test system of assay [3] is Human immunodeficiency virus 1. Briefly: Antiviral activity against wild type HIV1 clade C 98USMSC5016 clinical isolate infected in PHA-P-stimulated human PBMC assessed as reverse transcriptase activity incubated for 6 hrs followed by incubated in drug-free medium for 6 days by multiround infection assay. Type of assay: functional, organism-based. The note with it: Human immunodeficiency virus 1, clade C 98USMSC5016.

The test system of assay [4] is Human immunodeficiency virus 1. Nature of the assay: Antiviral activity against NNRTI-resistant HIV1 clade B A-17 clinical isolate infected in PHA-P-stimulated human PBMC assessed as reverse transcriptase activity incubated for 6 hrs followed by incubated in drug-free medium for 6 days by multiround infection assay. Type of assay: functional, organism-based. As to conditions: Human immunodeficiency virus 1, clade B A-17.

In assay [5] the test system is Human immunodeficiency virus 1. Nature of the assay: Antiviral activity against multidrug-resistant HIV1 clade B 4775-5 clinical isolate infected in PHA-P-stimulated human PBMC assessed as reverse transcriptase activity incubated for 6 hrs followed by incubated in drug-free medium for 6 days by multiround infection assay. As to conditions: Human immunodeficiency virus 1, clade B 4775-5. Type of assay: functional, organism-based.

Assay [6] concerns Human immunodeficiency virus 1. Briefly: Ratio of lamivudine EC50 to compound EC50 for HIV1 BaL infected in HeLa P4/R5 cells. Format: functional.
The test system of assay [7] is Human immunodeficiency virus 1. Nature of the assay: Ratio of zidovudine EC50 to compound EC50 for HIV1 3B infected in HeLa P4/R5 cells. Type of assay: functional.
Assay [8] concerns Human immunodeficiency virus 1. Briefly: Antiviral activity against wild type HIV1 clade B 94US3393IN clinical isolate infected in PHA-P-stimulated human PBMC assessed as reverse transcriptase activity incubated for 6 hrs followed by incubated in drug-free medium for 6 days by multiround infection assay. Format: functional, organism-based. The note with it: Human immunodeficiency virus 1, clade B 94US3393IN.

The test system of assay [9] is Human immunodeficiency virus 1. Briefly: Ratio of zidovudine EC50 to compound EC50 for HIV1 BaL infected in HeLa P4/R5 cells. Type of assay: functional.
Assay [10] has as its system Human immunodeficiency virus 1. Nature of the assay: Ratio of lamivudine EC50 to compound EC50 for HIV1 3B infected in HeLa P4/R5 cells. Format: functional.

The values below come from ChEMBL document CHEMBL2034836, “Synthesis and anti-HIV activities of glutamate and peptide conjugates of nucleoside reverse transcriptase inhibitors” (J Med Chem, 2012).

Usually EC50 stands for the concentration needed to bring the measured effect to its halfway point. For the molecule `CCCCCCCCCCCCCC(=O)NCCCC[C@H](NC(=O)[C@H](CCC(=O)OC[C@H]1O[C@@H](n2cc(C)c(=O)[nH]c2=O)C[C@@H]1F)NC(=O)CCCCCCCCCCCCC)C(=O)O`, the CC50 in the assay with HeLa was greater than 108000 nM. Moreover, the EC50 in [1] is 26800 nM; in assay [2], 29100 nM.
For the molecule `CCCCCCCCCCCCCC(=O)NCCCC[C@H](NC(=O)CCNC(=O)[C@H](CCC(=O)OC[C@H]1O[C@@H](n2cc(C)c(=O)[nH]c2=O)C[C@@H]1F)NC(C)=O)C(=O)O`, the CC50 in the assay with HeLa was greater than 121000 nM. Moreover, the 50% effective concentration (EC50) in assay [1] was found to be 10600 nM; in assay [2], 6900 nM.
The like results for `CCCCCCCCCCCCCC(=O)OC[C@H](NC(C)=O)C(=O)NCCC(=O)N[C@@H](CCC(=O)OC[C@H]1O[C@@H](n2cc(C)c(=O)[nH]c2=O)C[C@@H]1F)C(=O)NCC(=O)O` were, in that order, greater than 119000 nM, 11100 nM and 6900 nM.
The like results for `CCCCCCCCCCCCCC(=O)OC[C@H](NC(C)=O)C(=O)NCCC(=O)N[C@@H](CCC(=O)OC[C@H]1O[C@@H](n2cc(C)c(=O)[nH]c2=O)C[C@@H]1N=[N+]=[N-])C(=O)NCC(=O)O` were, in that order, greater than 116000 nM, 63100 nM and 86400 nM.
For `CCCCCCCCCCCCCC(=O)N[C@@H](CCC(=O)OC[C@H]1O[C@@H](n2cc(C)c(=O)[nH]c2=O)C[C@@H]1F)C(=O)OC[C@H]1O[C@@H](n2cc(C)c(=O)[nH]c2=O)C[C@@H]1N=[N+]=[N-]`, in that order: greater than 120000 nM, 2400 nM and 3600 nM.
Take `CC(=O)N[C@@H](CCC(=O)OC[C@H]1O[C@@H](n2cc(C)c(=O)[nH]c2=O)C[C@@H]1F)C(=O)OC[C@H]1O[C@@H](n2cc(C)c(=O)[nH]c2=O)C[C@@H]1N=[N+]=[N-]`: in the assay with HeLa, the CC50 was greater than 151000 nM. Besides, the EC50 came to 13500 nM in assay [1] and 13100 nM in assay [2].
For `CCCCCCCCCCCCCC(=O)N[C@@H](CCC(=O)OC[C@H]1O[C@@H](n2cc(C)c(=O)[nH]c2=O)C[C@@H]1F)C(=O)OC[C@@H]1O[C@H](n2ccc(N)nc2=O)CS1`, in that order: greater than 126000 nM, 2000 nM and 2700 nM.
The like results for `CC(=O)N[C@@H](CCC(=O)OC[C@H]1O[C@@H](n2cc(C)c(=O)[nH]c2=O)C[C@@H]1F)C(=O)OC[C@@H]1O[C@H](n2ccc(N)nc2=O)CS1` were, in that order, greater than 160000 nM, 17000 nM and 12300 nM.
The like results for `CCCCCCCCCCCCCC(=O)N[C@@H](CCC(=O)OC[C@H]1O[C@@H](n2cc(C)c(=O)[nH]c2=O)C[C@@H]1N=[N+]=[N-])C(=O)OC[C@@H]1O[C@H](n2ccc(N)nc2=O)CS1` were, in that order, greater than 122000 nM, 6000 nM and 6500 nM.
`CC(=O)N[C@@H](CCC(=O)OC[C@H]1O[C@@H](n2cc(C)c(=O)[nH]c2=O)C[C@@H]1N=[N+]=[N-])C(=O)OC[C@@H]1O[C@H](n2ccc(N)nc2=O)CS1`: the CC50 with HeLa was greater than 154000 nM. The EC50 in assay [1] turned out to be 12000 nM; in [2], 13400 nM.
As usually defined, the IC50 is the concentration needed to halve the response being measured. The IC90 is the concentration needed for an effect of 90%. `Cc1cn([C@H]2C[C@H](N=[N+]=[N-])[C@@H](COC(=O)CC[C@H](NC(=O)CCC(=O)OC[C@H]3O[C@@H](n4cc(C)c(=O)[nH]c4=O)C[C@@H]3F)C(=O)OC[C@@H]3O[C@H](n4ccc(N)nc4=O)CS3)O2)c(=O)[nH]c1=O`: in the assay on HeLa, the CC50 was greater than 107000 nM. The IC50 came out at 22.7 nM in assay [3], 12.9 nM in assay [4], 5.9 nM in [5] and 26.7 nM in assay [8]. The IC90 is 84.5 nM in assay [3], 28.3 nM in [4], 46 nM in assay [5] and 161 nM in assay [8]. For the same molecule, the EC50 is 900 nM in assay [1] and 1400 nM in [2]. Further, the “Ratio EC50” value came to 8 in [6], 12 in assay [7], 10 in [9] and 36 in [10].
In the case of `CCCCCCCCCCCCCC(=O)N[C@@H](CCC(=O)O)C(=O)OC[C@H]1O[C@@H](n2cc(C)c(=O)[nH]c2=O)C[C@@H]1F`, in the assay with HeLa, the CC50 is greater than 51000 nM. In addition, the EC50 in [1] was 6300 nM; in [2], 7700 nM.
The like results for `CCCCCCCCCCCCCC(=O)N[C@@H](CCC(=O)OC[C@@H]1O[C@H](n2ccc(N)nc2=O)CS1)C(=O)OC[C@H]1O[C@@H](n2cc(C)c(=O)[nH]c2=O)C[C@@H]1F` were, in that order, greater than 38000 nM, 600 nM and 300 nM.
The like results for `CCCCCCCCCCCCCC(=O)N[C@@H](CCC(=O)OC[C@@H]1O[C@H](n2cc(F)c(N)nc2=O)CS1)C(=O)OC[C@H]1O[C@@H](n2cc(C)c(=O)[nH]c2=O)C[C@@H]1F` were, in that order, greater than 37000 nM, 400 nM and 100 nM.
`Cc1cn([C@H]2C[C@H](F)[C@@H](CO)O2)c(=O)[nH]c1=O` [ALOVUDINE]: the IC50 came out at 2 nM in [3], 26 nM in assay [4], 107 nM in [5] and 2 nM in [8]. Besides, the IC90 in [3] is 12.3 nM; in [4], 87.2 nM; in assay [5] it was 1060 nM; in assay [8], 20.4 nM. The EC50 in [1] was 800 nM; in assay [2], 400 nM.
For the molecule `Nc1nc(=O)n([C@@H]2CS[C@H](CO)O2)cc1F` [EMTRICITABINE], the EC50 in assay [1] stood at 2000 nM; in assay [2], 800 nM.
For `Nc1ccn([C@@H]2CS[C@H](CO)O2)c(=O)n1` [LAMIVUDINE], in that order: 32700 nM and 11300 nM.
Turning to `Cc1cn([C@H]2C[C@H](N=[N+]=[N-])[C@@H](CO)O2)c(=O)[nH]c1=O` [ZIDOVUDINE], the IC90 in assay [3] was 34.2 nM; in assay [4], 152 nM; in assay [5], 10700 nM; in assay [8], 21.3 nM. For the same molecule, the EC50 was 10800 nM in assay [1] and 14200 nM in assay [2].
